In ChEMBL document CHEMBL1212751, “Pharmacokinetics of artemether-lumefantrine and artesunate-amodiaquine in children in Kampala, Uganda” (Antimicrob Agents Chemother, 2010):

Columns and labels:
Homo sapiens [1] = assay: Plasma concentration in Gabonian malarial children aged 6 months to 10 years assessed as desethylamodiaquine level at 30 mg/kg measured on third day post dose; details: in vivo
[2] = AUC (0-8 hrs) in Ugandan children patient with uncomplicated malaria at 10 mg/kg, perorally qd on first 2 days and then 5 mg/kg, perorally on third day co-administered with artesunate at 4 mg/kg, perorally bid for 3 days; assay type: ADME, organism-based; design: dose 10 mg/kg, time < 8 hr, route oral; details: human, plasma, po
Homo sapiens [3] = assay: Plasma concentration in Nigerian human adult malaria patient assessed as desethylamodiaquine level at 25 mg/kg measured on seventh day post dose; details: in vivo
Homo sapiens [4] = assay: AUC (0-infinity) in healthy human adult assessed as desethylamodiaquine level at 600 mg administered as single dose; assay type: ADME, organism-based, Plasma; design: dose 600 mg, time infinity; details: in vivo
Homo sapiens [5] = assay: AUC (0-infinity) in Ugandan children patient with uncomplicated malaria assessed as desethylamodiaquine level at 10 mg/kg, perorally qd on first 2 days and then 5 mg/kg, perorally on third day co-administered with artesunate at 4 mg/kg, perorally bid for 3 days; assay type: ADME, organism-based, Plasma; design: dose 10 mg/kg, time infinity, route oral; details: in vivo, po
In short: (§1)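 Oral AQ-AS was given for 3 days with food and fat to Ugandan children aged 5–13 y (n = 21). Venous blood was drawn pre-last dose and at 2, 4, 8, 24 and 120 h after it. For AQ-DEAQ, plasma was cold-centrifuged at 3,000 × g for 15 min and stored at −80°C. AUC0-∞ used trapezoids plus Clast/λz, with λz usually from the last three points.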

Homo sapiens [6] = assay: AUC (0-120 hrs) in Ugandan children patient with uncomplicated malaria assessed as desethylamodiaquine level at 10 mg/kg, perorally qd on first 2 days and then 5 mg/kg, perorally on third day co-administered with artesunate at 4 mg/kg, perorally bid for 3 days; assay type: ADME, organism-based, Plasma; design: dose 10 mg/kg, time < 120 hr, route oral; details: in vivo, po
[7] = AUC (0-infinity) in healthy human adult at 600 mg administered as single dose; assay type: ADME, organism-based; design: dose 600 mg, time infinity; details: plasma
[8] = Half life in Ugandan children patient with uncomplicated malaria at 10 mg/kg, perorally qd on first 2 days and then 5 mg/kg, perorally on third day co-administered with artesunate at 4 mg/kg, perorally bid for 3 days; assay type: ADME, organism-based; details: human, in vivo, po
In short: as §1

[9] = Cmax in Ugandan children patient with uncomplicated malaria at 10 mg/kg, perorally qd on first 2 days and then 5 mg/kg, perorally on third day co-administered with artesunate at 4 mg/kg, perorally bid for 3 days; assay type: ADME, organism-based; design: dose 10 mg/kg, route oral; details: human, in vivo, po
In short: as §1

Homo sapiens [10] = assay: Cmax in Ugandan children patient with uncomplicated malaria assessed as desethylamodiaquine level at 10 mg/kg, perorally qd on first 2 days and then 5 mg/kg, perorally on third day co-administered with artesunate at 4 mg/kg, perorally bid for 3 days; assay type: ADME, organism-based; design: dose 10 mg/kg, route oral; details: in vivo, po
In short: as §1

[11] = AUC (0-infinity) in Ugandan children patient with uncomplicated malaria at 10 mg/kg, perorally qd on first 2 days and then 5 mg/kg, perorally on third day co-administered with artesunate at 4 mg/kg, perorally bid for 3 days; assay type: ADME, organism-based; design: dose 10 mg/kg, time infinity, route oral; details: human, plasma, po
In short: as §1

Homo sapiens [12] = assay: Half life in Ugandan children patient with uncomplicated malaria assessed as desethylamodiaquine level at 10 mg/kg, perorally qd on first 2 days and then 5 mg/kg, perorally on third day co-administered with artesunate at 4 mg/kg, perorallybid for 3 days; assay type: ADME, organism-based; details: in vivo, po
In short: as §1

Homo sapiens [13] = assay: AUC (0-infinity) in Ugandan children patient with uncomplicated malaria assessed as dihydroartemisin administered twice daily for 3 days as 20/120 mg tablets containing artemether-lumefantrine combination; assay type: ADME, organism-based, Plasma; design: dose 120 mg, time infinity; details: in vivo, po, 72 h
In short: (§2)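 Children (5–13 y, n = 20) took AL twice daily for 3 days by weight band (20–24 kg, 2 tablets; 25–34 kg, 3; >34 kg, 4), each dose with 250 ml milk (3.3 g fat). Plasma was sampled 0–120 h after the morning last dose. AR and DHA were measured by LC-MS/MS; LR by HPLC-UV (LLOQ 25 ng/ml). Values below LLOQ were treated as missing.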

Homo sapiens [14] = assay: Cmax in Ugandan children patient with uncomplicated malaria assessed as dihydroartemisin administered twice daily for 3 days as 20/120 mg tablets containing artemether-lumefantrine combination; assay type: ADME, organism-based; design: dose 120 mg; details: in vivo, po, 72 h
In short: as §2

[15] = Half life in Ugandan children patient with uncomplicated malaria administered twice daily for 3 days as 20/120 mg tablets containing artemether-lumefantrine combination; assay type: ADME, organism-based; details: human, in vivo, po
In short: as §2

[16] = Cmax in Ugandan children patient with uncomplicated malaria administered twice daily for 3 days as 20/120 mg tablets containing artemether-lumefantrine combination; assay type: ADME, organism-based; design: dose 120 mg; details: human, in vivo, oral
In short: as §2

Homo sapiens [17] = assay: Half life in Ugandan children patient with uncomplicated malaria assessed as dihydroartemisin administered twice daily for 3 days as 20/120 mg tablets containing artemether-lumefantrine combination; assay type: ADME, organism-based; details: in vivo, po, 72 h
In short: as §2

[18] = AUC (0-infinity) in Ugandan children patient with uncomplicated malaria administered twice daily for 3 days as 20/120 mg tablets containing artemether-lumefantrine combination; assay type: ADME, organism-based; design: dose 120 mg, time infinity; details: human, plasma, po
In short: as §2

Homo sapiens [19] = assay: AUC (0-infinity) in Ugandan children patient with uncomplicated malaria assessed as dihydroartemisinin level at 4 mg/kg, perorally […] co-administered with amodiaquine at 10 mg/kg, perorally qd on first 2 days and then 5 mg/kg, perorally on third day; assay type: ADME, organism-based, Plasma; design: dose 4 mg/kg, time infinity, route oral; details: in vivo, po
In short: (§3)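 Ugandan children aged 5–13 y with uncomplicated malaria (n = 21) were dosed once daily for 3 days, with food and fat. Venous plasma was sampled before the last dose and 2, 4, 8, 24 and 120 h after it, cold-centrifuged and stored at −80°C. AS and DHA were measured by solid-phase extraction LC-MS/MS (positive ion mode). AUC0-∞ used the linear up-log down trapezoidal rule; Cmax was observed.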

Homo sapiens [20] = assay: Cmax in Ugandan children patient with uncomplicated malaria assessed as dihydroartemisinin level at 4 mg/kg, perorally […] for 3 days co-administered with amodiaquine at 10 mg/kg, perorally qd on first 2 days and then 5 mg/kg, perorally on third day; assay type: ADME, organism-based; design: dose 4 mg/kg, route oral; details: in vivo, po
In short: as §3

[21] = AUC (0-infinity) in Ugandan children patient with uncomplicated malaria at 4 mg/kg, perorally […] for 3 days co-administered with amodiaquine at 10 mg/kg, perorally qd on first 2 days and then 5 mg/kg, perorally on third day; assay type: ADME, organism-based; design: dose 4 mg/kg, route oral, time infinity; details: human, plasma, po
In short: as §3

[22] = Cmax in Ugandan children patient with uncomplicated malaria at 4 mg/kg, perorally […] for 3 days co-administered with amodiaquine at 10 mg/kg, perorally qd on first 2 days and then 5 mg/kg, perorally on third day; assay type: ADME, organism-based; design: dose 4 mg/kg, route oral; details: human, in vivo, po
In short: as §3

Homo sapiens [23] = assay: Half life in Ugandan children patient with uncomplicated malaria assessed as dihydroartemisinin level at 4 mg/kg, perorally bid for 3 days co-administered with amodiaquine at 10 mg/kg, perorally qd on first 2 days and then 5 mg/kg, perorally on third day; assay type: ADME, organism-based; details: in vivo, po
In short: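 Ugandan children aged 5–13 y (n = 21) were dosed with food and fat. Venous blood (3 ml) was drawn before the last dose and at 2, 4, 8, 24 and 120 h after it. Samples were iced, cold-centrifuged within 30 min, and the plasma was stored at −80°C. DHA was assayed by SPE LC-MS/MS in positive ion mode. λz came from terminal regression, usually the last three points. Values are geometric means (90% CIs).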

A Concentration (Homo sapiens [1]) of 149 ng/mL, an AUC at 8 h [2] of 28.9 ng·h/mL and a Concentration (Homo sapiens [3]) of 62 ng/mL were found for CCN(CC)Cc1cc(Nc2ccnc3cc(Cl)ccc23)ccc1O.Cl in this work. For the same compound, the AUC (Homo sapiens [4]) was 8437 ng·h/mL, the AUC (Homo sapiens [5]) was 14770 ng·h/mL and the AUC (Homo sapiens [6]) was 11242 ng·h/mL. For the same compound, the AUC(0-inf) [7] was 154 ng·h/mL, the half-life [8] was 3.3 h and the Cmax [9] was 5.2 ng/mL. The Cmax (Homo sapiens [10]) was 235 ng/mL, the AUC(0-inf) [11] was 39.3 ng·h/mL and the t1/2 (Homo sapiens [12]) was 60 h.

An AUC (Homo sapiens [13]) of 382 ng·h/mL, a Cmax (Homo sapiens [14]) of 119 ng/mL and a half-life [15] of 3.9 h were found for CO[C@H]1O[C@@H]2O[C@@]3(C)CC[C@H]4[C@H](C)CC[C@@H]([C@H]1C)[C@@]24OO3 [ARTEMETHER] in this work. It also gave a Cmax [16] of 34 ng/mL, a t1/2 (Homo sapiens [17]) of 1.9 h and an AUC(0-inf) [18] of 168 ng·h/mL.

A half-life [15] of 32.7 h, a Cmax [16] of 6760 ng/mL and an AUC(0-inf) [18] of 210000 ng·h/mL were found for CCCCN(CCCC)CC(O)c1cc(Cl)cc2c1-c1ccc(Cl)cc1/C2=C/c1ccc(Cl)cc1 (stereo unspecified) [LUMEFANTRINE] in this work.

An AUC (Homo sapiens [19]) of 1404 ng·h/mL, a Cmax (Homo sapiens [20]) of 473 ng/mL and an AUC(0-inf) [21] of 113 ng·h/mL were found for C[C@H]1[C@H](OC(=O)CCC(=O)O)O[C@@H]2O[C@@]3(C)CC[C@H]4[C@H](C)CC[C@@H]1[C@@]24OO3 [ARTESUNATE] in this work. For the same compound, the Cmax [22] was 51.3 ng/mL and the t1/2 (Homo sapiens [23]) was 1.3 h.
